Each block holds one compound with its values, some of them ahead of it.
Assays:
[1] = target: T1, Testis-specific serine/threonine-protein kinase 2 (Homo sapiens) (UniProt Q96PF2); test: Inhibition of human recombinant TSSK2 at 500 nM related to control ULK1
T1 sequence (whole entry): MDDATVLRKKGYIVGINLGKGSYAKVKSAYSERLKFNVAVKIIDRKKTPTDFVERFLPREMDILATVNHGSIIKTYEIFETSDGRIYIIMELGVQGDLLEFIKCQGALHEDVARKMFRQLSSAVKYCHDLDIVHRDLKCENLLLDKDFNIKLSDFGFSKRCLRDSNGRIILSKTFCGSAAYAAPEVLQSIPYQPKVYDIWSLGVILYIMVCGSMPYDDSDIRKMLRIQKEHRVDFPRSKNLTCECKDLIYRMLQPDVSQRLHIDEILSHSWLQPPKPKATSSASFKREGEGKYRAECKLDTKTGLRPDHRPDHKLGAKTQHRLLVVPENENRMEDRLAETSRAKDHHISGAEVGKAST

[2] = target: Serine-protein kinase ATM (Homo sapiens) (UniProt Q13315); test: Inhibition of human recombinant ATM at 500 nM in presence of ATP by radiometric assay relative to control
Outline: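 Panel of 327 recombinant human kinases, each assayed in vitro by radiometric activity assay in duplicate at a single inhibitor concentration per compound, chosen with reference to its ULK1 inhibition. Activity remaining was expressed as percent of vehicle control, and percent inhibition was calculated as 100 minus percent activity remaining.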

[3] = target: Platelet-derived growth factor receptor alpha (Homo sapiens) (UniProt P16234); test: Inhibition of human recombinant PDGFRa at 500 nM in presence of ATP by radiometric assay relative to control
[4] = target: Serine/threonine-protein kinase N1 (Homo sapiens) (UniProt Q16512); test: Inhibition of human recombinant PKN1 at 500 nM in presence of ATP by radiometric assay relative to control
[5] = target: Serine/threonine-protein kinase SIK2 (Homo sapiens) (UniProt Q9H0K1); test: Inhibition of human recombinant QIK at 15 nM related to control ULK1
[6] = target: Tau-tubulin kinase 2 (Homo sapiens) (UniProt Q6IQ55); test: Inhibition of human recombinant TTBK2 at 15 nM in presence of ATP by radiometric assay relative to control
[7] = target: TGF-beta receptor type-2 (Homo sapiens) (UniProt P37173); test: Inhibition of human recombinant TGFbR2 at 40 nM related to control ULK1
[8] = target: T2, Tyrosine-protein kinase JAK3 (Homo sapiens) (UniProt P52333); test: Inhibition of human recombinant JAK3 at 40 nM in presence of ATP by radiometric assay relative to control
T2 sequence (whole entry): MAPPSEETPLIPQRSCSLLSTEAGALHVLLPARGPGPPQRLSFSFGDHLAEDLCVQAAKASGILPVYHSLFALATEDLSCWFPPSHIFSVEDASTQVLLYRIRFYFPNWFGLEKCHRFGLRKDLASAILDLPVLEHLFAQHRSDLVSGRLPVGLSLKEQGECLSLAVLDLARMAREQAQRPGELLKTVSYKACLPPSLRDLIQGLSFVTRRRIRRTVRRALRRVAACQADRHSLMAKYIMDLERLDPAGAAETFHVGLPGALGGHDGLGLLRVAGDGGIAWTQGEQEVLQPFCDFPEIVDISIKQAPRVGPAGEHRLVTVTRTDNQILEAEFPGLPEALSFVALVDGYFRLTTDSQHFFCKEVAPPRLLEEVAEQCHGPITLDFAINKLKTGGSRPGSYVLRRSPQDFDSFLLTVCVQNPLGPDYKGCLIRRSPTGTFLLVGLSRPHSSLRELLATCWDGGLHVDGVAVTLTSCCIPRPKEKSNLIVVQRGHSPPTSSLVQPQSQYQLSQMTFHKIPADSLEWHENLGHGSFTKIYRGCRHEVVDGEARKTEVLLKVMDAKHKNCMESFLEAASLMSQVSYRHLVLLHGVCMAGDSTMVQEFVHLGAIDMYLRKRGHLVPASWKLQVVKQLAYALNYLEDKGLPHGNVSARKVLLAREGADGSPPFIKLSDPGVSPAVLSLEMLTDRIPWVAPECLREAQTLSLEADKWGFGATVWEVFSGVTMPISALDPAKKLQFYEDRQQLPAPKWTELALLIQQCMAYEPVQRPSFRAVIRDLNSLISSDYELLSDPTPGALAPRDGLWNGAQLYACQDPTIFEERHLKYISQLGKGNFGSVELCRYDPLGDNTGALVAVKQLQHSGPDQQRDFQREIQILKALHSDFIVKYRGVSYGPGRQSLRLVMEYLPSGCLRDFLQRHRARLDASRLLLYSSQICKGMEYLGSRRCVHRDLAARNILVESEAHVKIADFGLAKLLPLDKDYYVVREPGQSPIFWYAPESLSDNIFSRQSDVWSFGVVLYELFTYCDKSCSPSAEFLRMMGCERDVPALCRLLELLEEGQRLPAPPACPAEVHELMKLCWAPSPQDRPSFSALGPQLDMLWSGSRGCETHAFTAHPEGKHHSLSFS

Chain of Serine/threonine-protein kinase N1 (Homo sapiens) (Q16512 2-942 limits assumed): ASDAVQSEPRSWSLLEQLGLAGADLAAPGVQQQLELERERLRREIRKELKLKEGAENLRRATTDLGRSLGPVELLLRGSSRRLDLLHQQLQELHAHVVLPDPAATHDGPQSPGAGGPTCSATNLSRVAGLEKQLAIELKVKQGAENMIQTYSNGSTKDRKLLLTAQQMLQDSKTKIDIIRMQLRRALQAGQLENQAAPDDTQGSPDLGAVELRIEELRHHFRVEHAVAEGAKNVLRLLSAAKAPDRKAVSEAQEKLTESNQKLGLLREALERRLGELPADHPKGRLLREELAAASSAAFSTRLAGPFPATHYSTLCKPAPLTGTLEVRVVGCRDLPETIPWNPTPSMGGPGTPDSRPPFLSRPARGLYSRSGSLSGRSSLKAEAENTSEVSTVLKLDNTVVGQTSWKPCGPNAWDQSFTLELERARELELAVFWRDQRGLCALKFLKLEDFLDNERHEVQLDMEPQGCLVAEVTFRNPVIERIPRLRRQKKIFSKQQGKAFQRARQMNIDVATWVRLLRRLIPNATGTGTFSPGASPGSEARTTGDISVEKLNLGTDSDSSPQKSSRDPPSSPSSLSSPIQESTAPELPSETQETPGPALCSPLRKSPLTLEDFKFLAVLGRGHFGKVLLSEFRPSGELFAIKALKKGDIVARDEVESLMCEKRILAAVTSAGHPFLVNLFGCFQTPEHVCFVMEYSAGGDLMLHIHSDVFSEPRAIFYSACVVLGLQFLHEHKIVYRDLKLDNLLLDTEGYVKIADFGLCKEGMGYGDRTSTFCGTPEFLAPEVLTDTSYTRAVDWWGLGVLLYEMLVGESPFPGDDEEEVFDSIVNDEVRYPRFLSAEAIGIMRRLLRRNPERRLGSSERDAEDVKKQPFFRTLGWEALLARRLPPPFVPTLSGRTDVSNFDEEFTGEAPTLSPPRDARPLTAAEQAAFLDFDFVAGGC
Chain of TGF-beta receptor type-2 (Homo sapiens) (P37173 whole entry): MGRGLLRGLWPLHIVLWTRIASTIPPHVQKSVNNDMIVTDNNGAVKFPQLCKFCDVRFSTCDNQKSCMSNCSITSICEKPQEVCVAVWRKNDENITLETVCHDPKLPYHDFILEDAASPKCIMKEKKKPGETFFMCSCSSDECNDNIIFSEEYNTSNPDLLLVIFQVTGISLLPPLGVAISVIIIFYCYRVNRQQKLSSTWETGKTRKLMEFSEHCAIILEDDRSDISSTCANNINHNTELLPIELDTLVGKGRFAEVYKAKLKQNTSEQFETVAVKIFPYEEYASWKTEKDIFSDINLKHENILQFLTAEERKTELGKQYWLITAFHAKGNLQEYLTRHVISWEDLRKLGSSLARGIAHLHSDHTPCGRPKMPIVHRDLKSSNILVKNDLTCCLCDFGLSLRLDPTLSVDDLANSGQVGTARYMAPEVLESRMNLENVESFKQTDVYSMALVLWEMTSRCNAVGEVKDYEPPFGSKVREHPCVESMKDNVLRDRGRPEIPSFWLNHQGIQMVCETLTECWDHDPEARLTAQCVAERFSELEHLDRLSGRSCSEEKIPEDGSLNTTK
Chain of Serine-protein kinase ATM (Homo sapiens) (Q13315 whole entry): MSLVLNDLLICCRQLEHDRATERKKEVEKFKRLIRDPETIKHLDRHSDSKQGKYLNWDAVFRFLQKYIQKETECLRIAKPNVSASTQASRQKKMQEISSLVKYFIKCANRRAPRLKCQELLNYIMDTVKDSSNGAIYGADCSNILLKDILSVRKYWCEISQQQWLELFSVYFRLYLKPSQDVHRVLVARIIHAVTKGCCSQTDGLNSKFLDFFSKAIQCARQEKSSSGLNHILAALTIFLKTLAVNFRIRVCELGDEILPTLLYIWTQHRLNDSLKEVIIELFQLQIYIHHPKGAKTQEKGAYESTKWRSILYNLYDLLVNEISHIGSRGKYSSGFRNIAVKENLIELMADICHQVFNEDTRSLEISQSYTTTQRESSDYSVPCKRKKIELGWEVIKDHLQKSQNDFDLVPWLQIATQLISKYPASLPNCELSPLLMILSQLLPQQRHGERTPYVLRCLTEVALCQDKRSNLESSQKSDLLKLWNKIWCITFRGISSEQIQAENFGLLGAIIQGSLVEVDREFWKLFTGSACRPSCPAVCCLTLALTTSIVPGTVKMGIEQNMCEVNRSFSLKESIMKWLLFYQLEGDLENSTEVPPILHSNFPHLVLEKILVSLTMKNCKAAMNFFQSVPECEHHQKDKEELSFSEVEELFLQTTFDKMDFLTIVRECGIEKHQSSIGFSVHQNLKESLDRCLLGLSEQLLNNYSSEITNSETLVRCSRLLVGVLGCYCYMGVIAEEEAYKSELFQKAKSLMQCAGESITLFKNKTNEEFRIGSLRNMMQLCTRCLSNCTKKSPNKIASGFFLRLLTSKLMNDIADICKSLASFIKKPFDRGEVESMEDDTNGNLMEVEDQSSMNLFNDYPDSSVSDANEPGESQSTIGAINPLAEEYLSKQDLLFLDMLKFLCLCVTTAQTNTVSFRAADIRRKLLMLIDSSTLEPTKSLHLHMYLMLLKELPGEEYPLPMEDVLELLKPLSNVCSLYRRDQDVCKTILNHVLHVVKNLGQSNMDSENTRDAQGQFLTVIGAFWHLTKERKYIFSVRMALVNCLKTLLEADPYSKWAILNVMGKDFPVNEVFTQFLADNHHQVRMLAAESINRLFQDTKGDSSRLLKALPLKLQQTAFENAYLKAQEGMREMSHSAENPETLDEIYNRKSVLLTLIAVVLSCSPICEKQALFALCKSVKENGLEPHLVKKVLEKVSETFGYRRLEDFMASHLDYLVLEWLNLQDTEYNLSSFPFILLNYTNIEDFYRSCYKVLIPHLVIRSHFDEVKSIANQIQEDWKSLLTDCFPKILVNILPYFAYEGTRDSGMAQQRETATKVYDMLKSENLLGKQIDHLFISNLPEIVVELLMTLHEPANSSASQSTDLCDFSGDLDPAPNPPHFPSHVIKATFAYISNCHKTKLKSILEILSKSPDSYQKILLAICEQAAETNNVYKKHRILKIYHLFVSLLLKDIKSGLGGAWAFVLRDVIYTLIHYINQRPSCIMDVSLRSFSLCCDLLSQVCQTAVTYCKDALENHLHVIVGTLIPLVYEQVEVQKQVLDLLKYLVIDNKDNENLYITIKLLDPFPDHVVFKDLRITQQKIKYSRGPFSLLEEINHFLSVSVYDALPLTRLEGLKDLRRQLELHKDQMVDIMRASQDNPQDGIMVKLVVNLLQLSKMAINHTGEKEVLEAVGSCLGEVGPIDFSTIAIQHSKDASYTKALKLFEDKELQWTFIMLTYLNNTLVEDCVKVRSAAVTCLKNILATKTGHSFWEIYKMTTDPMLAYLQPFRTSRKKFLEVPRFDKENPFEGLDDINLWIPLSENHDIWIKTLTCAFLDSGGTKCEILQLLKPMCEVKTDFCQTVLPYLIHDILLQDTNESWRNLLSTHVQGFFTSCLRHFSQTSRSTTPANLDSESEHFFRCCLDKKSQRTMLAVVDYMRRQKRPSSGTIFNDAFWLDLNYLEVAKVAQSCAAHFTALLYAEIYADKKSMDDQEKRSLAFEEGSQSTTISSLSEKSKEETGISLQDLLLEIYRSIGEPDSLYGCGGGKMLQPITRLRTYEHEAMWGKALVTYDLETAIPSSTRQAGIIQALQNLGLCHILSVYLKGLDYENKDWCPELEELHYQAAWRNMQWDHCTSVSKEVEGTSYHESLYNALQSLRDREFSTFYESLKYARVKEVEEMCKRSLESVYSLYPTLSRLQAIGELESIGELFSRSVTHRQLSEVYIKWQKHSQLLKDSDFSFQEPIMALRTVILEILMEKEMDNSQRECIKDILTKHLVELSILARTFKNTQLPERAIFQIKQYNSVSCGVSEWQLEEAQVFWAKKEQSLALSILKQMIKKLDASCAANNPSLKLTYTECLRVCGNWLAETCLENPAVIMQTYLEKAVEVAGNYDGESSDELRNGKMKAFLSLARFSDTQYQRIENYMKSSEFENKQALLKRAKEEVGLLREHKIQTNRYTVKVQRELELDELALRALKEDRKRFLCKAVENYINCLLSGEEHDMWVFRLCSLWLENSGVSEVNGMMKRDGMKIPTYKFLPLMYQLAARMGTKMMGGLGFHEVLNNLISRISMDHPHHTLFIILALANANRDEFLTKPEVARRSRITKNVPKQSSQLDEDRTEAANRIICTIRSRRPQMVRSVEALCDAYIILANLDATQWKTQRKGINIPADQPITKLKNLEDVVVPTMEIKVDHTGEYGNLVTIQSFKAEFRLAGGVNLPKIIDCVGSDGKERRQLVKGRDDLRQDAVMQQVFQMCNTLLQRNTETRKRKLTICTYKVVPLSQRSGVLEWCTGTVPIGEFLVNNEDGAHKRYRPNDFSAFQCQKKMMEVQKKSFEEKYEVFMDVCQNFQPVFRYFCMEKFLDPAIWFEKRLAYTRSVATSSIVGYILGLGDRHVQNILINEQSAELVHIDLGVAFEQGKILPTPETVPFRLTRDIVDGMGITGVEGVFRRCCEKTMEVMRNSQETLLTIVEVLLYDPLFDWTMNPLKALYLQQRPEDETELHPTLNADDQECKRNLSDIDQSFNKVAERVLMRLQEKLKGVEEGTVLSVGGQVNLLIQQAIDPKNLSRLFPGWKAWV

fold change (FC) [1]: 0.03
inhibition [2]: 2%
inhibition [3]: 0%
inhibition [4]: 0%
SMILES: CNC(=O)c1ccccc1Oc1nc(Nc2cc(OC)c(OC)c(OC)c2)ncc1Br

fold change (FC) [5]: 1.02
inhibition [6]: 0%
SMILES: CC(C)[C@H](NC(=O)c1cc(-c2cnn3cc(-c4ccc(OCCN5CCCCC5)cc4)cnc23)cs1)C(F)(F)F

fold change (FC) [7]: 0.64
inhibition [8]: 0%
SMILES: O=C(N[C@@H](C1CC1)C(F)(F)F)c1cc(-c2cnn3cc(-c4ccc(F)cc4)cnc23)cs1
